From ChEMBL document CHEMBL4513216, “Probing the Open Global Health Chemical Diversity Library for Multistage-Active Starting Points for Next-Generation Antimalarials” (ACS Infect Dis, 2020)

Test: Toxicity liver stage against HepG2, at 10uM
Type: cell-based
Parameters: test concentration 10 uM, cell line HepG2-A16-CD81EGFP
Conditions: human, HepG2-A16-CD81EGFP cells; read-out: INHIBITION
How it was run: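 Uninfected HepG2-A16-CD81EGFP cells, 3 × 10^3 per well, 1536-well, plated on prespotted compound at 10 μM final, parasite-free screening media added to match infected plates; puromycin 10 μM positive, DMSO 0.5% negative; run in parallel with 48 h PbLuc assay at 37 °C, 5% CO2; viability by CellTiter-Glo luminescence, normalized to controls.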

Point of comparison: CC(C)C(=O)NCc1ccnc(Oc2ccc(F)cc2)c1, cytotoxicity at 10 µM 6.06%. Against it:
- O=C1CC(N2CCN(c3ccc(O)cc3)CC2)C(=O)N1Cc1cccs1 (stereo not drawn) — lower, 5.77%
- CC(C)(CO)Nc1c(NCc2ccncc2)c(=O)c1=O — lower, -3.97%
- CC(C)CC(=O)Nc1ccc2c(c1)ncn2CC(=O)NCCN(C)C — lower, -7.58%
- COc1ccc(C(=O)Nc2n[nH]c(C3CCCO3)n2)cc1 (stereo not drawn) — lower, -2.46%
- Cc1ccc(-c2csc3c(=O)[nH]c(N4CCCC(C(=O)O)C4)nc23)cc1 (stereo not drawn) — lower, -68%
- CSCC(C)(O)CNS(=O)(=O)c1cccc(C)c1 (stereo not drawn) — lower, -2.85%
- CCOc1ccccc1C(=O)NCCc1ccoc1 — higher, 8.54%
- Cc1nc(N2CCN(C(=O)c3cccnc3)CC2)cc(-n2cccc2)n1 — lower, -5.19%
- O=C(CN1C(=O)CCC1=O)N1CCOC2(CCOCC2)C1 — lower, 4.1%
- COCCNc1c(C#N)c2c(c3nncn13)CN(C)CC2 — higher, 6.83%
- CC(=O)CSc1nnc2n1N=CN(c1cccc(Cl)c1)C2 — lower, 1.05%
- CCOC1Sc2nnc(C)n2N=C1c1ccc(F)cc1 (stereo not drawn) — lower, 4.48%
- CCOC(=O)CCC(=O)N1CCC(Oc2ccc(C(F)(F)F)cn2)CC1 — higher, 11.6%
- Cc1nc2c(N(C)Cc3ccnn3C)nc(N)nc2n1C — lower, -7.42%
- O=C(NCC1CCCO1)c1cc(Sc2ncccn2)ccn1 (stereo not drawn) — lower, -17.2%
- CSCc1cccc(S(=O)(=O)N2CCC(C)CC2)c1 — higher, 13.1%
- CCOCCCNC(=O)c1cc(C)nc(N2CCCC2)n1 — lower, 1.11%
- Cc1cncc(CN2CC[C@@](O)(CNC(=O)c3c[nH]cn3)[C@H](O)C2)c1 — lower, -1.68%
- CCc1cc(O)n2nc(C3CCN(C(=O)c4ccncc4)CC3)cc2n1 — lower, 3.51%
- COC(=O)c1cccc(C2CNCCN2C)c1 (stereo not drawn) — lower, 0.5%
- N[C@@H]1CCCN(C(=O)Cc2c[nH]c3ccccc23)[C@H]1c1ccccc1F — higher, 7.45%
- O=C(O)c1ccc(CN2CCCC(Cc3ccn[nH]3)C2)cc1 (stereo not drawn) — lower, -6.08%
- CCOCCN1CCC(c2cnccn2)CC1 — lower, 5.8%
- Cc1nc(C2CCN(c3ccccc3)CC2)no1 — lower, -28.4%
- Cc1noc(C)c1-c1cncc(C2CCCN2Cc2c[nH]cn2)n1 (stereo not drawn) — lower, -12.4%
- Cc1ccc(O)c(CN2CCc3nc(-c4cccnc4)nc(O)c3C2)c1 — lower, 5.19%
- O=S(=O)(N1CCOCC1)N1CCC(Oc2cnccn2)CC1 — lower, -23.3%
- c1cc2nccc(CC3CCCN(Cc4ncc[nH]4)CC3)c2cn1 (stereo not drawn) — lower, -2.06%
- Cc1cnn(CC(C)NCc2ccc(C#N)cc2)c1 (stereo not drawn) — lower, -11.8%
- CC(c1ccncc1)N(C)S(C)(=O)=O (stereo not drawn) — lower, 1.18%
- CN1CCOC(C(=O)Nc2nc(-c3ccc4c(c3)CCC4)n[nH]2)C1 (stereo not drawn) — lower, -7.53%
- Cc1noc(CNc2ccc(CC(=O)N3CCSCC3)cc2)n1 — lower, -2.29%
- CCNC(=O)NC(C)(C)C(=O)NCCc1csc2ccccc12 — lower, -15.5%
- Cc1sc(C(=O)NS(C)(=O)=O)cc1-c1ccc(F)cc1 — lower, 2.53%
- COCCCN1Cc2cccc(NC(=O)c3cc(F)ccc3F)c2C1 — lower, -1.74%
- c1ncc2c(n1)CN(c1ncnc3[nH]ccc13)CC2 — lower, -4.28%
- O=C(NCc1ccnc(OCC2CC2)c1)C1COc2ccccc2O1 (stereo not drawn) — lower, -3.88%
- CC(C)N(C)C(=O)c1ccc(CNc2cncc(Cl)n2)cc1 — lower, 2.87%
- Nc1cc2c(nn1)CCN(C(=O)CCc1ccc3c(c1)OCO3)C2 — lower, 3.23%
- CC(C(=O)N1CCC(Cc2ccc(F)cc2)CC1)n1ccnc1 (stereo not drawn) — lower, 4.57%
- CS(=O)(=O)NC1CCCN(c2ccc(C#N)cn2)C1 (stereo not drawn) — lower, -12.7%
- Cc1cc(CNC(=O)NCCOc2ccc(F)c(F)c2)on1 — higher, 16.3%
- CCN1CCN(C(=O)NCc2ccccc2Cn2cncn2)CC1 — lower, 0.663%
- CC(C)S(=O)(=O)NCC1CCCN(C(=O)c2ccc(Cl)cc2)C1 (stereo not drawn) — lower, -3.44%
- CCc1cc(CNC(=O)N2CCN(c3nc(C)c(C)s3)CC2)on1 — lower, -11.6%
- O=C(NCCCOC1CCOC1)NC(C1CC1)C1CC1 (stereo not drawn) — lower, -5.36%
- COCCn1cc(NCc2c[nH]nc2C(C)(C)C)cn1 — lower, -2.35%
- CCc1sc(-c2nnc(CNC(C)Cn3cc(C)cn3)o2)cc1C (stereo not drawn) — lower, 0.493%
- Cc1noc(C)c1CSc1nc(=O)ccn1C(C)C — lower, 5.95%
- CCOc1ccc(NC(C)C(=O)Nc2cc(C)no2)cc1 (stereo not drawn) — higher, 7.04%
- COc1cc(CN(C)CCc2ccncc2)c(SC)cc1OC — lower, -2.92%
- Cc1nc(CN2CCc3cncnc3C2)oc1C — lower, -12%
- CCc1nnc(C(C)N2CCCN(C(=O)Oc3ccccc3)CC2)o1 (stereo not drawn) — lower, 2.79%
- O=S(=O)(C1CC1)N1CCC2(CCCN(Cc3ccccn3)C2)CC1 — lower, 5.97%
- c1cc(-c2nnn3c2COC(CNCc2nccs2)C3)ccn1 (stereo not drawn) — lower, 1.94%
- CCOCC(=O)N1CCC(c2nccn2Cc2cscn2)CC1 — lower, -5.58%
- CCc1ccc(CN(CC)Cc2ccc(S(=O)(=O)NC)cc2)cc1 — lower, -8.55%
- Cc1nn2c(N3CCC(C#N)CC3)cc(-c3ccccc3)nc2c1C — lower, -8.6%
- CCc1nc(NC2CCCN(C(=O)c3cccs3)C2)c2cnn(C)c2n1 (stereo not drawn) — higher, 13.9%
- CC(=O)N[C@@H]1CN(Cc2ccco2)C[C@H]1c1ccc(C)o1 — lower, -3.33%
- Cn1nnnc1SCCNC(=O)CC1CCc2ccccc21 (stereo not drawn) — lower, -2.49%
- CC(C)[C@@H]1CN(S(=O)(=O)Cc2ccccc2)C[C@H]1NS(=O)(=O)N(C)C — lower, -0.625%
- COCCN(C)CCN1CC2(CCN(C3CCOC3)CC2)OC1=O (stereo not drawn) — lower, 4.63%
- Cc1nonc1C1CCCN1C(=O)CCc1cc2n(n1)CCCNC2 (stereo not drawn) — lower, -5.65%
- CCC(C)N(Cc1cccnc1)C(=O)c1ccc(OC)cc1O (stereo not drawn) — higher, 8.65%
- CSc1ccccc1CCC1CCS(=O)(=O)C1 (stereo not drawn) — lower, 3.75%
- N#Cc1cccc(C(=O)N2C[C@H](CO)C[C@H](CN3CCCC3)C2)c1 — lower, -1.04%
- O=C1O[C@@H]2CN(C3CCOCC3)C[C@@H]2N1CCCc1ccc(F)cc1 — lower, 5.77%
- CC(C)CNC(=O)CN1CCCC(c2ccc(C(=O)O)cc2)C1 (stereo not drawn) — lower, -6.49%
- CN1N=C(C(=O)N2CCCC(CCc3cccc(F)c3)C2)CCC1=O (stereo not drawn) — lower, -3.42%
- CC(=O)c1ccc(C(=O)N2C[C@@H](CN3CCCC3)[C@@H](CO)C2)cc1 — lower, -0.434%
- CCc1cc(C(=O)N2CCC(C3CCN(c4ncccn4)CC3)C2)on1 (stereo not drawn) — lower, 2.25%
- CCCc1nnc(NC2CCN(Cc3ccc(F)c(F)c3)CC2)o1 — lower, -1.48%
- COc1ccc(-c2n[nH]cc2CN(C)Cc2nonc2C)c(F)c1 — lower, -6.46%
- O=C(CO)N1CCCC2(CCC(=O)N(CC3CC3)C2)C1 (stereo not drawn) — lower, 5.75%
- CCn1cnnc1CCNc1nc(C)cc(C)c1C#N — lower, 2.56%
- Cc1nn(CCNC(C)Cn2ccnc2)c(C)c1Cl (stereo not drawn) — lower, -5.19%
- CCOc1ccc2[nH]c(=O)c(CN3CCCC3c3ccccn3)cc2c1 (stereo not drawn) — lower, -7.04%
- Cc1ccc(-c2nccn2-c2ccc(OC3CCN(C)CC3)cc2)o1 — lower, -10.4%
- CNC(=O)c1cc(OC)c(OC)cc1N(C)S(C)(=O)=O — lower, -5.58%
- COC(=O)CN1CCCn2nc(CCC(=O)N3CCCC3)cc2C1 — lower, -204%
- CCC(NC(=O)C1CCN(S(C)(=O)=O)CC1)c1ccc(C)cc1 (stereo not drawn) — lower, -5.85%
- CC(C)(CNC1CCCN(Cc2ccccn2)C1)CN1CCOCC1 (stereo not drawn) — lower, 5.91%
- Cc1cc(C)n(-c2ccccc2NC(=O)NCCS(=O)(=O)CC(C)C)n1 — lower, -3.92%
- CCCNCc1cc2c(C)cc(C)cc2n2c(=O)n(C)nc12 — lower, -3.09%
- Nc1cc(CCC2CN(Cc3ccc(C(=O)O)cc3)CCO2)ccn1 (stereo not drawn) — higher, 6.98%
- CC(C)c1ccc(OCCNC(=O)CN2CCN(C)CC2C)cc1 (stereo not drawn) — lower, -13.2%
- CCn1ccnc1CN1CCCN(C(=O)c2cc(C)nn2CC)CC1 — lower, -5.89%
- COCCOc1cccc(CNCc2c(C)nn(C)c2N(C)C)c1 — lower, -7.19%
- Cc1nc(C)n(CC2CCCN2Cc2nc(-c3ccccn3)no2)n1 (stereo not drawn) — lower, -9.48%
- COC(=O)c1ccc(N2CCN(CCN3CCOCC3)C(C)C2)cc1 (stereo not drawn) — lower, -13.6%
- NC(=O)Cc1ccc(NC(=O)C2CCOCC2)cc1 — lower, -1.2%
- CC1CN(CC(=O)Nc2nncs2)CCN1c1nccs1 (stereo not drawn) — lower, -15.7%
- Cc1nn(C)c(C)c1C1CCCN1Cc1nc(-c2ccco2)oc1C (stereo not drawn) — lower, -4.27%
- Cc1ccc(-n2nnc(C(=O)NS(C)(=O)=O)c2C2CC2)cc1 — lower, -13.9%
- c1csc(-c2nc(CNC3CCc4ncnn4C3)cs2)c1 (stereo not drawn) — lower, 2.07%
- O=C(Nc1nccs1)NC1CCN(Cc2ccccc2)C1 (stereo not drawn) — lower, -9.93%
- CCc1nc(C2CCCN2C(=O)c2ncoc2CC)no1 (stereo not drawn) — lower, -12.8%
- Cc1ncsc1C(=O)N(C)Cc1cccc(Cl)c1 — lower, -1.27%
- CC(C)c1nnc2n1CCN(C(=O)CN1Cc3ccccc3C1=O)C2 — lower, -1.81%
- CCOC(=O)CN1CCC(C(=O)c2cc(F)ccc2F)CC1 — lower, -8.11%
- COc1ccc(CNC(=O)N(Cc2ccc(F)cc2F)C2CC2)cn1 — lower, -6.67%
- CCN(CC1CCCO1)C(=O)Nc1cc(OC)c(OC)cc1C (stereo not drawn) — lower, -10.9%
- O=C(C1CCC1)N1CCN(c2snc3ccccc23)CC1 — higher, 11.2%
- Cc1csc(N2CCCN(Cc3noc(C)n3)CC2)n1 — lower, -4.26%
- CCOc1cc(C)ccc1NC(=O)N(C)Cc1cnn(C)c1 — lower, -7.15%
- CN(Cc1ccsc1)C(=O)CN1CCOC(Cn2cccn2)C1 (stereo not drawn) — lower, -14.7%
- CNC(=O)c1ccc2c(c1)C1(CCN(CC(C)C)CC1)C(=O)N2 — lower, -2.56%
- CC(C)OCc1nn(C)c2c1CCN(CC1CC1)C2 — lower, 4.91%
- Fc1ccccc1OCCc1cc(C2CNCCO2)n[nH]1 (stereo not drawn) — lower, -2.16%
- CC(C)CS(=O)(=O)N1C[C@@H]2C[C@H](C(=O)N3CCCC3)[C@H](C1)O2 — higher, 17%
- CC(C)=CCN1C[C@@H]2CC[C@H]1CN(C(=O)c1ccc3c(c1)OCO3)C2 — lower, -0.988%
